Results: ChEMBL document CHEMBL1133180 (2000)

How the values were obtained:
Mus musculus [1] = species on record: Mus musculus; assay: Change in the latency time on day 1 to that of day 2; format: functional
Outline: (§1)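 Mouse light/dark step-through test with a pitfall floor: entering the dark room drops the mouse 40 cm into 10 °C water. Latencies in s are taken at training and at retention 24 h later, capped at 120 s. Mice not entering within 60 s are excluded. Dosing is sc 20 min before training, in saline or DMSO/H2O vehicle.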

Mus musculus [2] = species on record: Mus musculus; assay: Latency time on 1st day of mouse passive-avoidance test.; also: test concentration or dose not given here; format: functional
Outline: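 Mouse light/dark step-through test with a pitfall floor: entering the dark room drops the mouse 40 cm into 10 °C water. Mice not entering within 60 s are excluded. Dosing is sc 20 min before training, in saline or DMSO/H2O vehicle.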

Mus musculus [3] = species on record: Mus musculus; assay: Latency time on 2nd (post-treatment) day of mouse passive-avoidance test.; format: functional; outline: as §1
Mus musculus [4] = assay: Minimal effective s.c. dose to reverse Scopolamine induced amnesia in mouse passive-avoidance test.
Mus musculus [5] = assay: Minimal effective dose to reverse Scopolamine induced amnesia, when given ip in mouse passive avoidance test; format: functional
Outline: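 Mouse passive avoidance (light/dark box) with a pitfall floor: entering the dark room drops the mouse 40 cm into 10 °C water. Test drugs were given in a 1-to-10 dilution series 20 min before training. […] Retention was tested at 24 h, with a 120 s maximum. Mice not entering within 60 s at training were excluded. The read-out is the retention minus training latency (s).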

Mus musculus [6] = assay: Minimal effective dose to reverse Scopolamine induced amnesia, when given sc in mouse passive avoidance test; Dose limited by solubility problems; format: functional

## O=C1CC[C@@H]2CN(S(=O)(=O)c3ccc(F)cc3)CCN12
Mus musculus [1]
  Delta latency time: 93.8 s
Mus musculus [2]
  Latency time: 19.7 s
Mus musculus [3]
  Latency time: 104.4 s
Mus musculus [4]
  Dose: 0.001 mg/kg

## O=C1CC[C@@H]2CN(Cc3ccc(F)cc3)CCN12
Mus musculus [4]
  Dose: >10 mg/kg

## O=C(c1ccc(F)cc1)N1CCN2C(=O)CC[C@@H]2C1
Mus musculus [1]
  Delta latency time: 77.2 s
Mus musculus [2]
  Latency time: 11.7 s
Mus musculus [3]
  Latency time: 88.9 s
Mus musculus [4]
  Dose: 10 mg/kg

## Cc1ccc(C(=O)N2CCN3C(=O)CC[C@@H]3C2)cc1
Mus musculus [1]
  Delta latency time: 84.5 s
Mus musculus [2]
  Latency time: 15.6 s
Mus musculus [3]
  Latency time: 100.1 s
Mus musculus [4]
  Dose: 1 mg/kg

## O=C1CC[C@@H]2CN(S(=O)(=O)c3ccc([N+](=O)[O-])cc3)CCN12
Mus musculus [1]
  Delta latency time: 75.4 s
Mus musculus [2]
  Latency time: 13.8 s
Mus musculus [3]
  Latency time: 89.2 s
Mus musculus [4]
  Dose: 10 mg/kg

## Cc1ccc(S(=O)(=O)N2CCN3C(=O)CC[C@@H]3C2)cc1
Mus musculus [1]
  Delta latency time: 80.5 s
Mus musculus [2]
  Latency time: 15.1 s
Mus musculus [3]
  Latency time: 95.6 s
Mus musculus [4]
  Dose: 1 mg/kg

## NC(=O)CN1CCCC1=O
Mus musculus [1]
  Delta latency time: 91.2 s
Mus musculus [5]
  Dose: 30 mg/kg
Mus musculus [2]
  Latency time: 17.6 s
Mus musculus [3]
  Latency time: 108.8 s

## COc1ccc(C(=O)N2CCN3C(=O)CC[C@@H]3C2)cc1
Mus musculus [6]
  Dose: >1 mg/kg

## O=C(c1ccc(Cl)cc1)N1CCN2C(=O)CC[C@@H]2C1
Mus musculus [1]
  Delta latency time: 85.4 s
Mus musculus [2]
  Latency time: 18.3 s
Mus musculus [3]
  Latency time: 103.7 s
Mus musculus [4]
  Dose: 10 mg/kg

## O=C(c1ccc([N+](=O)[O-])cc1)N1CCN2C(=O)CC[C@@H]2C1
Mus musculus [1]
  Delta latency time: 78.2 s
Mus musculus [2]
  Latency time: 18 s
Mus musculus [3]
  Latency time: 96.2 s
Mus musculus [4]
  Dose: 10 mg/kg

## O=C1CC[C@@H]2CN(S(=O)(=O)c3ccc(Cl)cc3)CCN12
Mus musculus [6]
  Dose: >0.1 mg/kg

## O=C1CC[C@@H]2CN(Cc3ccccc3)CCN12
Mus musculus [1]
  Delta latency time: 63.2 s
Mus musculus [2]
  Latency time: 14.2 s
Mus musculus [3]
  Latency time: 77.4 s
Mus musculus [4]
  Dose: 1 mg/kg

## COc1ccc(S(=O)(=O)N2CCN3C(=O)CC[C@@H]3C2)cc1
Mus musculus [1]
  Delta latency time: 103.5 s
Mus musculus [2]
  Latency time: 14.8 s
Mus musculus [3]
  Latency time: 118.3 s
Mus musculus [4]
  Dose: 0.1 mg/kg

## O=C1CC[C@@H]2CN(S(=O)(=O)c3ccccc3)CCN12
Mus musculus [6]
  Dose: >10 mg/kg

## O=C(c1ccccc1)N1CCN2C(=O)CC[C@@H]2C1
Mus musculus [1]
  Delta latency time: 85.2 s
Mus musculus [2]
  Latency time: 16.8 s
Mus musculus [3]
  Latency time: 102 s
Mus musculus [4]
  Dose: 1 mg/kg

## C[C@@H]1C[C@@H]2CN(C(=O)c3ccccc3)CCN2C1=O (relative stereo)
Mus musculus [1]
  Delta latency time: 65.8 s
Mus musculus [2]
  Latency time: 17.7 s
Mus musculus [3]
  Latency time: 83.5 s
Mus musculus [4]
  Dose: 1 mg/kg

## C[C@H]1C[C@@H]2CN(C(=O)c3ccccc3)CCN2C1=O (relative stereo)
Mus musculus [1]
  Delta latency time: 85.2 s
Mus musculus [2]
  Latency time: 14.3 s
Mus musculus [3]
  Latency time: 99.5 s
Mus musculus [4]
  Dose: 1 mg/kg

## C[C@H]1C[C@@H]2CN(C(=O)c3ccc(F)cc3)CCN2C1=O (relative stereo)
Mus musculus [1]
  Delta latency time: 85.6 s
Mus musculus [2]
  Latency time: 21.8 s
Mus musculus [3]
  Latency time: 107.4 s
Mus musculus [4]
  Dose: 0.1 mg/kg

## C[C@@H]1C[C@@H]2CN(S(=O)(=O)c3ccc(F)cc3)CCN2C1=O (relative stereo)
Mus musculus [1]
  Delta latency time: 96.5 s
Mus musculus [2]
  Latency time: 21.9 s
Mus musculus [3]
  Latency time: 118.4 s
Mus musculus [4]
  Dose: 0.1 mg/kg

## C[C@H]1C[C@@H]2CN(S(=O)(=O)c3ccccc3)CCN2C1=O (relative stereo)
Mus musculus [1]
  Delta latency time: 73 s
Mus musculus [2]
  Latency time: 18.3 s
Mus musculus [3]
  Latency time: 91.3 s
Mus musculus [4]
  Dose: 10 mg/kg

## C[C@H]1C[C@@H]2CN(S(=O)(=O)c3ccc(F)cc3)CCN2C1=O (relative stereo)
Mus musculus [1]
  Delta latency time: 78 s
Mus musculus [2]
  Latency time: 16.9 s
Mus musculus [3]
  Latency time: 94.9 s
Mus musculus [4]
  Dose: 0.1 mg/kg

## C[C@@H]1C[C@@H]2CN(S(=O)(=O)c3ccccc3)CCN2C1=O (relative stereo)
Mus musculus [1]
  Delta latency time: 78.5 s
Mus musculus [2]
  Latency time: 13.6 s
Mus musculus [3]
  Latency time: 94.8 s
Mus musculus [4]
  Dose: 1 mg/kg

## C[C@@H]1C[C@@H]2CN(C(=O)c3ccc(F)cc3)CCN2C1=O (relative stereo)
Mus musculus [1]
  Delta latency time: 80 s
Mus musculus [2]
  Latency time: 24 s
Mus musculus [3]
  Latency time: 104 s
Mus musculus [4]
  Dose: 0.1 mg/kg

## CN1[C@@H]2C[C@@H](OC(=O)[C@H](CO)c3ccccc3)C[C@H]1[C@@H]1O[C@@H]12 [SCOPOLAMINE]
Mus musculus [1]
  Delta latency time: 27.9 s
Mus musculus [5]
  Dose: 1.5 mg/kg
Mus musculus [3]
  Latency time: 44.5 s
